# Measured values as given in ChEMBL document CHEMBL1151265, “Steroidal saponins from Smilax medica and their antifungal activity” (2005).
# Legend:
# Type in all cases: functional
# Candida tropicalis = assay: Antifungal activity against Candida tropicalis after 48 hrs by spectrophotometry; conditions: for MIC: Candida tropicalis, 48 h
# How it was run: (§1)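 Broth microdilution MIC against pathogenic human yeast strains. Saponin in malt extract broth (malt extract 15 g, peptone 5 g per L), final 3.12-200 µg/mL, serial dilution, triplicate wells. Each well inoculated with 10 µL of 10^4 CFU/mL suspension, incubated 30 °C for 48 h, growth read at 630 nm. MIC is the lowest concentration with no visible growth.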
# Candida albicans = assay: Antifungal activity against Candida albicans after 48 hrs by spectrophotometry; conditions: for MIC: Candida albicans, 48 h; how it was run: as §1
# Nakaseomyces glabratus = assay: Antifungal activity against Candida glabrata after 48 hrs by spectrophotometry; conditions: for MIC: Nakaseomyces glabratus, 48 h; how it was run: as §1
MIC (Candida tropicalis) [µg/mL],MIC (Candida albicans) [µg/mL],MIC (Nakaseomyces glabratus) [µg/mL],SMILES,Activity (Candida tropicalis) [µg/mL],Activity (Candida albicans) [µg/mL],Activity (Nakaseomyces glabratus) [µg/mL]
50,25,12.5,C[C@@H]1CC[C@@]2(OC1)O[C@H]1C[C@H]3[C@@H]4CC[C@@H]5C[C@@H](O[C@@H]6O[C@H](CO[C@@H]7O[C@H](CO)[C@@H](O)[C@H](O)[C@H]7O)[C@@H](O[C@@H]7O[C@H](CO)[C@@H](O)[C@H](O)[C@H]7O)[C@H](O)[C@H]6O[C@@H]6O[C@H](CO)[C@@H](O)[C@H](O)[C@H]6O)CC[C@]5(C)[C@H]4CC[C@]3(C)[C@H]1[C@@H]2C,,,
50,25,12.5,C[C@@H]1CC[C@@]2(OC1)O[C@H]1C[C@H]3[C@@H]4CC[C@@H]5C[C@@H](O[C@@H]6O[C@H](CO[C@@H]7O[C@H](CO)[C@@H](O)[C@H](O)[C@H]7O)[C@@H](O[C@@H]7O[C@H](CO)[C@@H](O)[C@H](O)[C@H]7O)[C@H](O)[C@H]6O)CC[C@]5(C)[C@H]4CC[C@]3(C)[C@H]1[C@@H]2C,,,
,,,CO[C@]1(CC[C@@H](C)CO[C@@H]2O[C@H](CO)[C@@H](O)[C@H](O)[C@H]2O)O[C@H]2C[C@H]3[C@@H]4CC[C@@H]5C[C@@H](O[C@@H]6O[C@H](CO[C@@H]7O[C@H](CO)[C@@H](O)[C@H](O)[C@H]7O)[C@@H](O[C@@H]7O[C@H](CO)[C@@H](O)[C@H](O)[C@H]7O)[C@H](O)[C@H]6O[C@@H]6O[C@H](CO)[C@@H](O)[C@H](O)[C@H]6O)CC[C@]5(C)[C@H]4CC[C@]3(C)[C@H]2[C@@H]1C,>200,>200,>200
50,25,25,C[C@@H]1CC[C@@]2(OC1)O[C@H]1C[C@H]3[C@@H]4CC[C@@H]5C[C@@H](O[C@@H]6O[C@H](CO[C@@H]7O[C@H](CO)[C@@H](O)[C@H](O)[C@H]7O)[C@@H](O)[C@H](O)[C@H]6O[C@@H]6O[C@H](CO)[C@@H](O)[C@H](O)[C@H]6O)CC[C@]5(C)[C@H]4CC[C@]3(C)[C@H]1[C@@H]2C [DISPOROSIDE A],,,

SMILES,MIC (Candida tropicalis) [µg/mL],MIC (Candida albicans) [µg/mL],MIC (Nakaseomyces glabratus) [µg/mL],Activity (Candida tropicalis) [µg/mL],Activity (Candida albicans) [µg/mL],Activity (Nakaseomyces glabratus) [µg/mL]
CC(=O)N1CCN(c2ccc(OCC3COC(Cn4ccnc4)(c4ccc(Cl)cc4Cl)O3)cc2)CC1 (stereo not given) [KETOCONAZOLE],1.56,0.78,0.78,,,
